Experiments:
[1] = target: Serine/threonine-protein kinase STK11 (Homo sapiens) (UniProt Q15831); assay: Inhibition of human LKB1 assessed as residual activity at 1 uM relative to control
[2] = target: Calcium/calmodulin-dependent protein kinase type 1 (Homo sapiens) (UniProt Q14012); assay: Inhibition of human CaMK1 assessed as residual activity at 1 uM relative to control
[3] = test system: K562; assay: Antiproliferative activity against human K562 cells after 3 days by sulforhodamine B assay; format: functional; conditions: K562, 72 h
Procedure, shortened: (§1)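 Tested in the NCI 60 cell line panel. GI50 is the concentration giving 50% inhibition of cell growth, and values are the mean of two series of tests.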

[4] = target: Proto-oncogene tyrosine-protein kinase receptor Ret (Homo sapiens) (UniProt P07949); assay: Inhibition of RET (unknown origin) assessed as residual activity at 10 uM relative to control
[5] = target: Mast/stem cell growth factor receptor Kit (Homo sapiens) (UniProt P10721); assay: Inhibition of human cKit assessed as residual activity at 1 uM relative to control
[6] = target: Dual specificity mitogen-activated protein kinase kinase 1 (Homo sapiens) (UniProt Q02750); assay: Inhibition of human MEK1 assessed as residual activity at 1 uM relative to control
[7] = target: T1, Serine/threonine-protein kinase Chk1 (Homo sapiens) (UniProt O14757); assay: Inhibition of human CHK1 assessed as residual activity at 1 uM relative to control
T1 sequence (whole entry): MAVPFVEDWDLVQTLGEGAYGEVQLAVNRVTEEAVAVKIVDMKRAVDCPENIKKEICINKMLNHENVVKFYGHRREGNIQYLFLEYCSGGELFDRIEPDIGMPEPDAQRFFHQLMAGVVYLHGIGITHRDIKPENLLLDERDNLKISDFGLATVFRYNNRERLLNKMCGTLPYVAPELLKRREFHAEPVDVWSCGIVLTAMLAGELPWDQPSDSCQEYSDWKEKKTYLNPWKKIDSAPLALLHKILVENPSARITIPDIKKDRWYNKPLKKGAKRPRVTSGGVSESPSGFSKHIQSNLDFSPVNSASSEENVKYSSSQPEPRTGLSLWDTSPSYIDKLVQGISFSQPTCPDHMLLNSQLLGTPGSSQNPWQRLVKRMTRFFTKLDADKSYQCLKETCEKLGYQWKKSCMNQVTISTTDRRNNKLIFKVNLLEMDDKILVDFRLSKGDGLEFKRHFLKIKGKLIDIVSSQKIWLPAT

[8] = Antiproliferative activity against human SF539 cells after 3 days by sulforhodamine B assay; format: functional; conditions: SF-539, 72 h; procedure, shortened: as §1
[9] = test system: SW-620; assay: Antiproliferative activity against human SW620 cells after 3 days by sulforhodamine B assay; format: functional; conditions: SW-620, 72 h
[10] = target: RAF proto-oncogene serine/threonine-protein kinase (Homo sapiens) (UniProt P04049); assay: Inhibition of human c-RAF assessed as residual activity at 1 uM relative to control
[11] = target: Casein kinase I isoform gamma-2 (Homo sapiens) (UniProt P78368); assay: Inhibition of human CK1gamma2 assessed as residual activity at 1 uM relative to control
[12] = target: Dual specificity protein kinase CLK2 (Homo sapiens) (UniProt P49760); assay: Inhibition of human CLK2 assessed as residual activity at 1 uM relative to control
[13] = target: Serine/threonine-protein kinase Sgk1 (Homo sapiens) (UniProt O00141); assay: Inhibition of human SGK assessed as residual activity at 1 uM relative to control
[14] = organism: Homo sapiens; assay: Inhibition of S6K (unknown origin) assessed as residual activity at 1 uM relative to control
[15] = test system: OVCAR-3; assay: Antiproliferative activity against human OVCAR3 cells after 3 days by sulforhodamine B assay; format: functional; conditions: OVCAR-3, 72 h; procedure, shortened: as §1
[16] = target: Cyclin-dependent kinase 2/cyclin E1 (Homo sapiens) (UniProt P24864+P24941); assay: Inhibition of CDK2/CycE (unknown origin) assessed as residual activity at 10 uM relative to control; format: protein-complex assay
[17] = target: Ephrin type-B receptor 1 (Homo sapiens) (UniProt P54762); assay: Inhibition of human EphB1 assessed as residual activity at 1 uM relative to control
[18] = test system: PC-3; assay: Antiproliferative activity against human PC3 cells after 3 days by sulforhodamine B assay; format: functional; conditions: PC-3, 72 h; procedure, shortened: as §1
[19] = target: Serine/threonine-protein kinase MRCK alpha (Homo sapiens) (UniProt Q5VT25); assay: Inhibition of human MRCKalpha assessed as residual activity at 1 uM relative to control
[20] = test system: HCT-116; assay: Antiproliferative activity against human HCT116 cells after 3 days by sulforhodamine B assay; format: functional; conditions: HCT-116, 72 h; procedure, shortened: as §1
[21] = test system: NCI-H460; assay: Antiproliferative activity against human NCI-H460 cells after 3 days by sulforhodamine B assay; format: functional; conditions: NCI-H460, 72 h; procedure, shortened: as §1
[22] = target: Death-associated protein kinase 2 (Homo sapiens) (UniProt Q9UIK4); assay: Inhibition of human DAPK2 assessed as residual activity at 1 uM relative to control
[23] = target: Casein kinase I isoform gamma-1 (Homo sapiens) (UniProt Q9HCP0); assay: Inhibition of human CK1gamma1 assessed as residual activity at 1 uM relative to control
[24] = target: Proto-oncogene tyrosine-protein kinase Src (Homo sapiens) (UniProt P12931); assay: Inhibition of human cSRC assessed as residual activity at 1 uM relative to control
[25] = target: Platelet-derived growth factor receptor beta (Homo sapiens) (UniProt P09619); assay: Inhibition of human PDGFRbeta assessed as residual activity at 1 uM relative to control
[26] = target: Receptor-type tyrosine-protein kinase FLT3 (Homo sapiens) (UniProt P36888); assay: Inhibition of human Flt3 assessed as residual activity at 1 uM relative to control
[27] = test system: T47D; assay: Antiproliferative activity against human T47D cells after 3 days by sulforhodamine B assay; format: functional; conditions: 72 h
[28] = target: MAP kinase-activated protein kinase 3 (Homo sapiens) (UniProt Q16644); assay: Inhibition of human MAPKAP-K3 assessed as residual activity at 1 uM relative to control
[29] = test system: COLO 205; assay: Antiproliferative activity against human COLO205 cells after 3 days by sulforhodamine B assay; format: functional; conditions: COLO 205, 72 h; procedure, shortened: as §1
[30] = target: Serine/threonine-protein kinase PAK 5 (Homo sapiens) (UniProt Q9P286); assay: Inhibition of human PAK5 assessed as residual activity at 1 uM relative to control
[31] = target: CDK9/cyclin T1 (Homo sapiens) (UniProt O60563+P50750); assay: Inhibition of human CDK9/cyclin T1 assessed as residual activity at 1 uM relative to control; format: protein-complex assay

Chain of Dual specificity protein kinase CLK2 (Homo sapiens) (P49760 whole entry, looked up): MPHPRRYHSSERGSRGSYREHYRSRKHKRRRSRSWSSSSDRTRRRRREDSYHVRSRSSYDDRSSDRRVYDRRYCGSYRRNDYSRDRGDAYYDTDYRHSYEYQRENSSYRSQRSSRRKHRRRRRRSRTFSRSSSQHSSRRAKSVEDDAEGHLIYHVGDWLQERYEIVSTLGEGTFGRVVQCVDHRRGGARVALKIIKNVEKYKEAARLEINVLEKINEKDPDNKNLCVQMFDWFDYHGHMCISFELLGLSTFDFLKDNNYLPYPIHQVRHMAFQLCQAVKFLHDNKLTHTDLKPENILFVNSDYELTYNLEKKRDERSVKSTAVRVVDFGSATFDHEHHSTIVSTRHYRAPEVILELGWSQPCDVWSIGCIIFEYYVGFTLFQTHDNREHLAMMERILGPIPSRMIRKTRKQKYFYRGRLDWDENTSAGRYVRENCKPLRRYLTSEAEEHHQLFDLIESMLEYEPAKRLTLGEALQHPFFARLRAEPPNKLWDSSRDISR
Chain of Proto-oncogene tyrosine-protein kinase receptor Ret (Homo sapiens) (P07949 whole entry): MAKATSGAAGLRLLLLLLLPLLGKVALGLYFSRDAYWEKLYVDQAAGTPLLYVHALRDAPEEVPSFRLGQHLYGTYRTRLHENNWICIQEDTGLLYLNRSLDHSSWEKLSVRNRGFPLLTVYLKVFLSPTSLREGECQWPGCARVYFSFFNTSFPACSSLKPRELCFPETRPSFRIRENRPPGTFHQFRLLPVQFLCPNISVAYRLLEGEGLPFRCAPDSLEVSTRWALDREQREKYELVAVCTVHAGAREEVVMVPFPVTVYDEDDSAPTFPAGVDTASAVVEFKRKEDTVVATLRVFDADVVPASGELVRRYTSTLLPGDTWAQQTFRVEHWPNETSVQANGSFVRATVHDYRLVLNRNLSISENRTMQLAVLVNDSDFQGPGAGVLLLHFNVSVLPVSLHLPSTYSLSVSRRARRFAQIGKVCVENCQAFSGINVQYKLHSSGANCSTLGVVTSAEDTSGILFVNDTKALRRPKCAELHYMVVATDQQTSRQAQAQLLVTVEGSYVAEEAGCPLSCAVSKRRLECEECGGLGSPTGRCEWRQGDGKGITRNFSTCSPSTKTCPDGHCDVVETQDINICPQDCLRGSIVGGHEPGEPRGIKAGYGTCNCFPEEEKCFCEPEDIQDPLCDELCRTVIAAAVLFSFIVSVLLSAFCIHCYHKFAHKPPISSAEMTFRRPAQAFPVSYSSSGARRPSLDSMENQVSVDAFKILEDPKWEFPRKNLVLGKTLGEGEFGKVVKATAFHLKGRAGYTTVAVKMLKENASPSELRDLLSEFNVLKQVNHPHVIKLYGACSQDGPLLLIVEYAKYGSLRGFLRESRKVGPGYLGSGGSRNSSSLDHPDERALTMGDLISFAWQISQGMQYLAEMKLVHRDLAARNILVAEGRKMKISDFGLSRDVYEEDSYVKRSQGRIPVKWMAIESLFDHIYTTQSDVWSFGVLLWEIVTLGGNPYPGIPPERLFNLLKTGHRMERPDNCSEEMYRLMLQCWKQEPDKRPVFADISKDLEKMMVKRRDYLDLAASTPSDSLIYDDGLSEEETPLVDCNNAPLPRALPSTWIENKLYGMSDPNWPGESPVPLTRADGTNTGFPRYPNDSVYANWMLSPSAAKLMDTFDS
Chain of Serine/threonine-protein kinase STK11 (Homo sapiens) (Q15831 whole entry): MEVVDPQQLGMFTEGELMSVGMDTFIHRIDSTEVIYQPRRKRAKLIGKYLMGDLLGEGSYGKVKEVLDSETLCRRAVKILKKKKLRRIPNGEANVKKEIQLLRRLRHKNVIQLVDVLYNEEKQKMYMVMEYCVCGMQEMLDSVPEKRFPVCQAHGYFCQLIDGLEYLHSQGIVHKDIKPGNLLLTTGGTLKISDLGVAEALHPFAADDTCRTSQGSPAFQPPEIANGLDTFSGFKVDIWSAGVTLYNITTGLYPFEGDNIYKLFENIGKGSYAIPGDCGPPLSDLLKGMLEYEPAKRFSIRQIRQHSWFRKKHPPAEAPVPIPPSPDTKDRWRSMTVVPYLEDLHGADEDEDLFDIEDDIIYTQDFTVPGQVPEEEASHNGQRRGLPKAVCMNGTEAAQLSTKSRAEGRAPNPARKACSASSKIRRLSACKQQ
Chain of Serine/threonine-protein kinase MRCK alpha (Homo sapiens) (Q5VT25 whole entry): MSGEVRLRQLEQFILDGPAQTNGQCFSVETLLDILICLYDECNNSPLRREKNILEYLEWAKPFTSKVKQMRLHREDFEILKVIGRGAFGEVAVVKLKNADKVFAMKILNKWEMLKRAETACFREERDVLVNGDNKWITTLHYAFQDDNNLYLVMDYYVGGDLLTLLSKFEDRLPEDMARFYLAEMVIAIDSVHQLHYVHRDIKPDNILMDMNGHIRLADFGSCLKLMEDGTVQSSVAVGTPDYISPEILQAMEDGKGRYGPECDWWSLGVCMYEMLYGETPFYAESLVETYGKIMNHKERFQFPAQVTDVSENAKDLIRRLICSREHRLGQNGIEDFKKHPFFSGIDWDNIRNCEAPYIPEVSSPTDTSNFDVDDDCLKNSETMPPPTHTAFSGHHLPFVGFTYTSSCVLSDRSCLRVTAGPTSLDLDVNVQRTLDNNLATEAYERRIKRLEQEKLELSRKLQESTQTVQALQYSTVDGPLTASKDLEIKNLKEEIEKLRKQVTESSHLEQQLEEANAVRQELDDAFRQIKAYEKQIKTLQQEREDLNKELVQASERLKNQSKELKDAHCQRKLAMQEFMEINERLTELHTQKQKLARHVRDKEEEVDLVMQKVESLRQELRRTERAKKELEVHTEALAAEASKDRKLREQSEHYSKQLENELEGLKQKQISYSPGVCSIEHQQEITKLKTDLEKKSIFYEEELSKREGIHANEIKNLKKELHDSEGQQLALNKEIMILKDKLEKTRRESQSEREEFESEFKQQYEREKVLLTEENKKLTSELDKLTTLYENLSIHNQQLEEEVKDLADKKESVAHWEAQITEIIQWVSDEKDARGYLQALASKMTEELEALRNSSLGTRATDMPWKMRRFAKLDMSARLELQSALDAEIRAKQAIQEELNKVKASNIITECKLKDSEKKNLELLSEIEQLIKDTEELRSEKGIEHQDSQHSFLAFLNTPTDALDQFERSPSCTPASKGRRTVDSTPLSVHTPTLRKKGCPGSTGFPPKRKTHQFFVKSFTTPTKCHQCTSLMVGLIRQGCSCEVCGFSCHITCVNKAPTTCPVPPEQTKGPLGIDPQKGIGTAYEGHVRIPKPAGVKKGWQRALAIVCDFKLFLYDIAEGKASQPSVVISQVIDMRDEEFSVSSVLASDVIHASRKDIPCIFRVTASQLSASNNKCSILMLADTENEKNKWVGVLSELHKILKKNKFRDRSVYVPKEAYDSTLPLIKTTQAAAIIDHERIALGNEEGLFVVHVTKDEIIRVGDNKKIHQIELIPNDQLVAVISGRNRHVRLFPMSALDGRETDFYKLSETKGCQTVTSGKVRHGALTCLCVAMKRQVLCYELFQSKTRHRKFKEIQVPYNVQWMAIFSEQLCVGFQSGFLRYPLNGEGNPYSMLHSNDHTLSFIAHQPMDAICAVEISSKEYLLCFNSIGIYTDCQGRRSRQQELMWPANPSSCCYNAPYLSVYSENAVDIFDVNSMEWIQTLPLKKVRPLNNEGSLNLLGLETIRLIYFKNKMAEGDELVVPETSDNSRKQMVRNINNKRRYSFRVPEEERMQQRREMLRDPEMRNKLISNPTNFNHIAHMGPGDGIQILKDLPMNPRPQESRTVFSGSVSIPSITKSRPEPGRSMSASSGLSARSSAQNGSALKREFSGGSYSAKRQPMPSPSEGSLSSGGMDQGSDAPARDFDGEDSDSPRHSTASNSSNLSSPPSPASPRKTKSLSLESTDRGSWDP
Chain of Death-associated protein kinase 2 (Homo sapiens) (Q9UIK4 whole entry, looked up, canonical isoform): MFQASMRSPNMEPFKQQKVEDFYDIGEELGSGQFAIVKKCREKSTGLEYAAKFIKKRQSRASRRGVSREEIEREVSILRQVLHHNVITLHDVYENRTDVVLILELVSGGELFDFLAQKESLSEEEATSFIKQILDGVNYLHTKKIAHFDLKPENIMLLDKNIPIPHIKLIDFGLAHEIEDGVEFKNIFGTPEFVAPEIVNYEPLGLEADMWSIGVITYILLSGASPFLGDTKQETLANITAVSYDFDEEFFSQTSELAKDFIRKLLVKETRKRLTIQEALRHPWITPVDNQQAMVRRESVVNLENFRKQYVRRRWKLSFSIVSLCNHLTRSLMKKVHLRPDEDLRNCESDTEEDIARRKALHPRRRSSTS
Chain of Proto-oncogene tyrosine-protein kinase Src (Homo sapiens) (P12931 2-536 limits assumed): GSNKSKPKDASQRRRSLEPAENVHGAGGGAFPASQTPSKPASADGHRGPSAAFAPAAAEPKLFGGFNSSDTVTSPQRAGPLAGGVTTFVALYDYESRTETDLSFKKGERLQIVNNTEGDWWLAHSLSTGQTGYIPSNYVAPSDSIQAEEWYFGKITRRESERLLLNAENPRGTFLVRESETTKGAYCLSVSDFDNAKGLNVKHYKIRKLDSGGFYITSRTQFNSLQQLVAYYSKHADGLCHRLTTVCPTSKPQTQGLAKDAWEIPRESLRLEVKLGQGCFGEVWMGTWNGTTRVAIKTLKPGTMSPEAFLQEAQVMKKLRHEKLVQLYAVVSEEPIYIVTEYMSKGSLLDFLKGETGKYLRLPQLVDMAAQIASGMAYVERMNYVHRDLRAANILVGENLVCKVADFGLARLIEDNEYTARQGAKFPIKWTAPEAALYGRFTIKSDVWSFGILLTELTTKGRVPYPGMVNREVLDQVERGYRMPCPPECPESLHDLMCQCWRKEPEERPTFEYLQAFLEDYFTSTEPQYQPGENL
Chain of Dual specificity mitogen-activated protein kinase kinase 1 (Homo sapiens) (Q02750 whole entry): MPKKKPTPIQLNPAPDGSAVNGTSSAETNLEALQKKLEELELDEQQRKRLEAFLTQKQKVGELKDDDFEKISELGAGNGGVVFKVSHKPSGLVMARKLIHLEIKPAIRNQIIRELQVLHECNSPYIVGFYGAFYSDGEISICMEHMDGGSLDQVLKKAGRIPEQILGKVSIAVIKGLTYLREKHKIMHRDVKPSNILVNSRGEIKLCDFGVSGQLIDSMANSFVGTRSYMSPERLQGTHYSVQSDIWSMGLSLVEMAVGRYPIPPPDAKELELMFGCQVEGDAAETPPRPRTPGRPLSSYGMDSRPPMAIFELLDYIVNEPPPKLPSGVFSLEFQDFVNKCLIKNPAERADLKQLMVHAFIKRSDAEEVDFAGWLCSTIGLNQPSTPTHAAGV

O=C1Nc2ncccc2/C1=C1/Nc2ncccc2C1=O
Activity [1]: 104% | Activity [2]: 120% | GI50 [3]: 2260 nM | Activity [4]: 97% | Activity [5]: 83% | Activity [6]: 96% | Activity [7]: 107% | GI50 [8]: 1900 nM | GI50 [9]: 1410 nM | Activity [10]: 73% | Activity [11]: 114% | Activity [12]: 81% | Activity [13]: 88% | Activity [14]: 109% | GI50 [15]: 289 nM | Activity [16]: 77% | Activity [17]: 114% | GI50 [18]: 2020 nM | Activity [19]: 119% | GI50 [20]: 1010 nM | GI50 [21]: 307 nM | Activity [22]: 114% | Activity [23]: 104% | Activity [24]: 63% | Activity [25]: 160% | Activity [26]: 69% | GI50 [27]: 1770 nM | Activity [28]: 98% | GI50 [29]: 372 nM | Activity [30]: 61% | Activity [31]: 100%

— ChEMBL document CHEMBL3098105, “7,7'-Diazaindirubin--a small molecule inhibitor of casein kinase 2 in vitro and in cells” (Bioorg Med Chem, 2014)
